Values after ≈ are worked out from the molar mass of the structure shown.
Assays:
A549 = experiment: Cytotoxicity against human A549 cells assessed as growth inhibition after 72 hrs by SRB assay; type: functional; details: for EC50: Homo sapiens, A549, 72 h, read-out: ED50 (the source's name)
Method in brief: (§1)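 Sulforhodamine B assay run by NCI-validated procedure. Cells grown at 37 °C under humidified 5% CO2 in RPMI-1640 with 25 mM HEPES, […] (w/v) sodium bicarbonate, 10% (v/v) FBS and 100 μg/mL kanamycin. Compounds came from DMSO stocks, with final DMSO ≤ 1% (v/v). Continuous exposure for 72 h. ED50 (μg/mL, 50% cell-number reduction) interpolated from dose-response data. Triplicate tests. Doxorubicin served as positive control.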

PC-3 = experiment: Cytotoxicity against human PC3 cells assessed as growth inhibition after 72 hrs by SRB assay; type: functional; details: for EC50: Homo sapiens, PC-3, 72 h, read-out: ED50 (the source's name); method in brief: as §1
[1] = Cytotoxicity against human KBVIN cells assessed as growth inhibition after 72 hrs by SRB assay; type: functional; details: for EC50: Homo sapiens, KBVIN, 72 h, read-out: ED50 (the source's name); method in brief: as §1
1A9 = experiment: Cytotoxicity against human 1A9 cells assessed as growth inhibition after 72 hrs by SRB assay; type: functional; details: for EC50: Homo sapiens, 1A9, 72 h, read-out: ED50 (the source's name); method in brief: as §1
KB = experiment: Cytotoxicity against human KB cells assessed as growth inhibition after 72 hrs by SRB assay; type: functional; details: for EC50: Homo sapiens, KB, 72 h, read-out: ED50 (the source's name); method in brief: as §1
CAKI-1 = experiment: Cytotoxicity against human CAKI-1 cells assessed as growth inhibition after 72 hrs by SRB assay; type: functional; details: for EC50: Homo sapiens, CAKI-1, 72 h, read-out: ED50 (the source's name); method in brief: as §1
SK-MEL-2 = experiment: Cytotoxicity against human SK-MEL-2 cells assessed as growth inhibition after 72 hrs by SRB assay; type: functional; details: for EC50: Homo sapiens, SK-MEL-2, 72 h, read-out: ED50 (the source's name); method in brief: as §1
MCF7 = experiment: Cytotoxicity against human MCF7 cells assessed as growth inhibition after 72 hrs by SRB assay; type: functional; details: for EC50: Homo sapiens, MCF7, 72 h, read-out: ED50 (the source's name); method in brief: as §1
[2] = Cytotoxicity against human U87MG cells assessed as growth inhibition after 72 hrs by SRB assay; type: functional, U-87MG ATCC; details: for EC50: Homo sapiens, U-87 MG, 72 h, read-out: ED50 (the source's name); method in brief: as §1
[3] = Cytotoxicity against human […] cells assessed as growth inhibition after 72 hrs by SRB assay; type: functional; details: for EC50: Homo sapiens, HCT9, 72 h, read-out: ED50 (the source's name); method in brief: as §1

| SMILES | EC50 (A549) | EC50 (PC-3) | EC50 [1] | EC50 (1A9) | EC50 (KB) | EC50 (CAKI-1) | EC50 (SK-MEL-2) | EC50 (MCF7) | EC50 [2] | EC50 [3] | ED50 (A549) | ED50 (PC-3) | ED50 [1] | ED50 (1A9) | ED50 (KB) | ED50 (CAKI-1) | ED50 (SK-MEL-2) | ED50 (MCF7) | ED50 [2] | ED50 [3] |
| --- | --- | --- | --- | --- | --- | --- | --- | --- | --- | --- | --- | --- | --- | --- | --- | --- | --- | --- | --- | --- |
| C[C@H]1O[C@H](O[C@H]2CC[C@]3(C=O)[C@H]4C[C@@H](O)[C@]5(C)[C@@H](C6=CC(=O)OC6)CC[C@]5(O)[C@@H]4CC[C@]3(O)C2)[C@H](O)[C@H](O)[C@H]1O | 0.059 mg/L (≈ 0.104 µM) | 0.0044 mg/L (≈ 0.00777 µM) | 0.15 mg/L (≈ 0.265 µM) | 0.058 mg/L (≈ 0.102 µM) | 0.14 mg/L (≈ 0.247 µM) | 0.072 mg/L (≈ 0.127 µM) | 0.13 mg/L (≈ 0.229 µM) | 0.1 mg/L (≈ 0.176 µM) | 0.017 mg/L (≈ 0.03 µM) | 0.15 mg/L (≈ 0.265 µM) |  |  |  |  |  |  |  |  |  |  |
| C[C@@H]1O[C@H](O[C@H]2CC[C@]3(C=O)[C@H]4C[C@@H](O)[C@]5(C)[C@@H](C6=CC(=O)OC6)CC[C@]5(O)[C@@H]4CC[C@]3(O)C2)[C@H](O)[C@H](O)[C@H]1O | 0.013 mg/L (≈ 0.0229 µM) | 0.05 mg/L (≈ 0.0882 µM) | 0.061 mg/L (≈ 0.108 µM) | 0.014 mg/L (≈ 0.0247 µM) | 0.067 mg/L (≈ 0.118 µM) | 0.015 mg/L (≈ 0.0265 µM) | 0.065 mg/L (≈ 0.115 µM) | 0.018 mg/L (≈ 0.0318 µM) | 0.071 mg/L (≈ 0.125 µM) | 0.066 mg/L (≈ 0.116 µM) |  |  |  |  |  |  |  |  |  |  |
| CC1(C)Oc2ccc3ccc(=O)oc3c2[C@@H](O[C@@H]2O[C@H](CO)[C@@H](O)[C@H](O)[C@H]2O)[C@@H]1O | 1.2 mg/L (≈ 2.83 µM) |  | 4.1 mg/L (≈ 9.66 µM) |  | 5.8 mg/L (≈ 13.7 µM) |  |  | 3.1 mg/L (≈ 7.3 µM) | 7.4 mg/L (≈ 17.4 µM) |  |  |  |  |  |  |  |  |  |  |  |
| C[C@H]1O[C@@H](O[C@H]2CC[C@]3(C=O)[C@H]4CC[C@]5(C)[C@@H](C6=CC(=O)OC6)CC[C@]5(O)[C@@H]4CC[C@]3(O)C2)[C@H](O)[C@H](O)[C@H]1O[C@@H]1O[C@H](CO)[C@@H](O)[C@H](O)[C@H]1O | 0.12 mg/L (≈ 0.168 µM) | 0.6 mg/L (≈ 0.842 µM) | 1.7 mg/L (≈ 2.39 µM) | 0.53 mg/L (≈ 0.744 µM) | 1.5 mg/L (≈ 2.1 µM) | 0.51 mg/L (≈ 0.716 µM) | 0.16 mg/L (≈ 0.224 µM) | 0.58 mg/L (≈ 0.814 µM) | 1.9 mg/L (≈ 2.67 µM) | 0.94 mg/L (≈ 1.32 µM) |  |  |  |  |  |  |  |  |  |  |
| C[C@]12CC[C@H]3[C@@H](CC[C@@H]4C[C@@H](O)CC[C@@]43CO)[C@@]1(O)CC[C@@H]2C1=CC(=O)OC1 | 0.05 mg/L (≈ 0.128 µM) | 0.15 mg/L (≈ 0.384 µM) | 0.5 mg/L (≈ 1.28 µM) | 12 mg/L (≈ 30.7 µM) | 0.45 mg/L (≈ 1.15 µM) | 0.11 mg/L (≈ 0.282 µM) | 0.7 mg/L (≈ 1.79 µM) | 0.21 mg/L (≈ 0.538 µM) | 0.5 mg/L (≈ 1.28 µM) | 0.46 mg/L (≈ 1.18 µM) |  |  |  |  |  |  |  |  |  |  |
| CO[C@H]1[C@@H](O[C@H]2CC[C@]3(C=O)[C@H]4CC[C@]5(C)[C@@H](C6=CC(=O)OC6)CC[C@]5(O)[C@@H]4CC[C@]3(O)C2)O[C@H](C)[C@@H](O)[C@H]1O (stereo in doubt; 21) [STROPHATHOJAVOSIDE] |  |  |  |  |  |  |  |  |  |  | 0.016 mg/L (≈ 0.0283 µM) | 0.052 mg/L (≈ 0.0921 µM) | 0.051 mg/L (≈ 0.0903 µM) | 0.013 mg/L (≈ 0.023 µM) | 0.066 mg/L (≈ 0.117 µM) | 0.014 mg/L (≈ 0.0248 µM) | 0.064 mg/L (≈ 0.113 µM) | 0.042 mg/L (≈ 0.0744 µM) | 0.078 mg/L (≈ 0.138 µM) | 0.067 mg/L (≈ 0.119 µM) |
| CO[C@H]1[C@@H](O[C@H]2CC[C@]3(C=O)[C@H]4CC[C@]5(C)[C@@H](C6=CC(=O)OC6)CC[C@]5(O)[C@@H]4CC[C@]3(O)C2)O[C@H](C)[C@@H](O)[C@H]1O (stereo in doubt; 23) [STROPHATHOJAVOSIDE] | 0.015 mg/L (≈ 0.0266 µM) | 0.063 mg/L (≈ 0.112 µM) | 0.05 mg/L (≈ 0.0885 µM) | 0.013 mg/L (≈ 0.023 µM) | 0.081 mg/L (≈ 0.143 µM) | 0.014 mg/L (≈ 0.0248 µM) | 0.063 mg/L (≈ 0.112 µM) | 0.024 mg/L (≈ 0.0425 µM) | 0.043 mg/L (≈ 0.0762 µM) | 0.085 mg/L (≈ 0.151 µM) |  |  |  |  |  |  |  |  |  |  |
| C[C@H]1O[C@H](O[C@H]2CC[C@]3(C=O)[C@H]4C[C@@H](O)[C@]5(C)[C@@H](C6=CC(=O)OC6)CC[C@]5(O)[C@@H]4CC[C@]3(O)C2)[C@H](O)[C@H](O)[C@@H]1O [ANTIALLOSIDE] | 0.046 mg/L (≈ 0.0812 µM) | 0.085 mg/L (≈ 0.15 µM) | 0.075 mg/L (≈ 0.132 µM) | 0.062 mg/L (≈ 0.109 µM) | 0.065 mg/L (≈ 0.115 µM) | 0.068 mg/L (≈ 0.12 µM) | 0.12 mg/L (≈ 0.212 µM) | 0.12 mg/L (≈ 0.212 µM) | 0.15 mg/L (≈ 0.265 µM) | 0.11 mg/L (≈ 0.194 µM) |  |  |  |  |  |  |  |  |  |  |

Source: ChEMBL document CHEMBL3120107, “Cytotoxic cardiac glycosides and coumarins from Antiaris toxicaria” (2014)
